Paper PMC9476207 (ACS Omega, 2022)

What was measured:
Experiment in all cases: NCI-60 single-dose antiproliferative screen
Format in all cases: cell-based
RPMI-8226 = conditions: Homo sapiens, RPMI-8226, 48 h, read-out: growth percent
Outline: (§1)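 NCI-60 protocol. Lines were grown in RPMI 1640 with 5% FBS and 2 mM L-glutamine, plated and incubated 24 h at 37 °C; time-zero plates were TCA-fixed. The test compound was dissolved in DMSO, diluted in medium with 50 μg/mL gentamicin and given once at a final 10^-5 M (DMSO control) for 48 h. Cells were fixed with cold TCA (1 h, 4 °C) and stained with 0.4% SRB in 1% acetic acid for 10 min. Dye was dissolved in 10 mM Trizma base and read at 515 nm. Growth percent was calculated from time-zero, test and control ODs.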

TK-10 = conditions: Homo sapiens, TK-10, 48 h, read-out: growth percent
Outline: (§2)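 Cells grown in RPMI 1640 with 5% FBS and 2 mM L-glutamine, plated and held 24 h at 37 °C; time-zero plates TCA-fixed. DMSO stocks were diluted in gentamicin-containing medium to a final 10^-5 M, with a DMSO-only control. Exposure 48 h, 5% CO2. Adherent cells TCA-fixed 1 h at 4 °C, stained with 0.4% SRB, solubilised in 10 mM Trizma base, read at 515 nm. Growth percent derived from ODtzero, ODtest and ODctrl.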

M14 = conditions: Homo sapiens, M14, 48 h, read-out: growth percent
Outline: as §1

MDA-MB-231 ATCC = conditions: Homo sapiens, MDA-MB-231, 48 h, read-out: growth percent
Outline: as §1

SF-295 = conditions: Homo sapiens, SF-295, 48 h, read-out: growth percent
Outline: as §1

MCF-7 = conditions: Homo sapiens, MCF7, 48 h, read-out: growth percent
Outline: as §1

HOP-92 = conditions: Homo sapiens, HOP-92, 48 h, read-out: growth percent
Outline: as §1

SK-MEL-28 = conditions: Homo sapiens, SK-MEL-28, 48 h, read-out: growth percent
Outline: as §2

IGROV1 = conditions: Homo sapiens, IGROV-1, 48 h, read-out: growth percent
Outline: as §1

MDA-MB-468 = conditions: Homo sapiens, MDA-MB-468, 48 h, read-out: growth percent
Outline: as §1

SF-268 = conditions: Homo sapiens, SF-268, 48 h, read-out: growth percent
Outline: as §1

HCC-2998 = conditions: Homo sapiens, HCC 2998, 48 h, read-out: growth percent
Outline: as §1

HOP-62 = conditions: Homo sapiens, HOP-62, 48 h, read-out: growth percent
Outline: as §1

DU-145 = conditions: Homo sapiens, DU-145, 48 h, read-out: growth percent
Outline: as §1

NCI/ADR-RES = conditions: Homo sapiens, 48 h, read-out: growth percent
Outline: as §1

CAKI-1 = conditions: Homo sapiens, CAKI-1, 48 h, read-out: growth percent
Outline: as §1

SK-MEL-2 = conditions: Homo sapiens, SK-MEL-2, 48 h, read-out: growth percent
Outline: as §2

SW-620 = conditions: Homo sapiens, SW-620, 48 h, read-out: growth percent
Outline: as §2

OVCAR-5 = conditions: Homo sapiens, OVCAR-5, 48 h, read-out: growth percent
Outline: as §1

MALME-3M = conditions: Homo sapiens, 48 h, read-out: growth percent
Outline: as §1

SN12C = conditions: Homo sapiens, 48 h, read-out: growth percent
Outline: as §2

K-562 = conditions: Homo sapiens, K562, 48 h, read-out: growth percent
Outline: as §1

OVCAR-4 = conditions: Homo sapiens, OVCAR-4, 48 h, read-out: growth percent
Outline: as §1

SK-MEL-5 = conditions: Homo sapiens, SK-MEL-5, 48 h, read-out: growth percent
Outline: as §2

NCI-H522 = conditions: Homo sapiens, NCI-H522, 48 h, read-out: growth percent
Outline: as §1

RXF 393 = conditions: Homo sapiens, RXF 393, 48 h, read-out: growth percent
Outline: as §1

KM12 = conditions: Homo sapiens, KM12, 48 h, read-out: growth percent
Outline: as §1

LOX IMVI = conditions: Homo sapiens, 48 h, read-out: growth percent
Outline: as §1

EKVX = conditions: Homo sapiens, 48 h, read-out: growth percent
Outline: as §1

CCRF-CEM = conditions: Homo sapiens, 48 h, read-out: growth percent
Outline: as §1

SK-OV-3 = conditions: Homo sapiens, SK-OV-3, 48 h, read-out: growth percent
Outline: as §2

A549/ATCC = conditions: Homo sapiens, A549, 48 h, read-out: growth percent
Outline: as §1

BT-549 = conditions: Homo sapiens, BT-549, 48 h, read-out: growth percent
Outline: as §1

SR = conditions: Homo sapiens, 48 h, read-out: growth percent
Outline: as §2

786-0 = conditions: Homo sapiens, 786-0, 48 h, read-out: growth percent
Outline: as §1

NCI-H322M = conditions: Homo sapiens, 48 h, read-out: growth percent
Outline: as §1

SMILES	activity at 10 µM (RPMI-8226) [%]	activity at 10 µM (TK-10) [%]	activity at 10 µM (M14) [%]	activity at 10 µM (MDA-MB-231 ATCC) [%]	activity at 10 µM (SF-295) [%]	activity at 10 µM (MCF-7) [%]	activity at 10 µM (HOP-92) [%]	activity at 10 µM (SK-MEL-28) [%]	activity at 10 µM (IGROV1) [%]	activity at 10 µM (MDA-MB-468) [%]	activity at 10 µM (SF-268) [%]	activity at 10 µM (HCC-2998) [%]	activity at 10 µM (HOP-62) [%]	activity at 10 µM (DU-145) [%]	activity at 10 µM (NCI/ADR-RES) [%]	activity at 10 µM (CAKI-1) [%]	activity at 10 µM (SK-MEL-2) [%]	activity at 10 µM (SW-620) [%]	activity at 10 µM (OVCAR-5) [%]	activity at 10 µM (MALME-3M) [%]	further results
COc1cc(CNC(=O)CCCC/C=C/C(C)C)ccc1OCc1cn(-c2ccc([N+](=O)[O-])cc2)nn1 [14e, (E)-N-(3-Methoxy-4-((1-(4-nitrophenyl)-1H-1,2,3-triazol-4-yl)methoxy)benzyl)-8methylnon-6-enamide]	61.8	92.7	89.7	75.3	89	83.5	90.3	102	90.4	77.4	86.1	108	80.9	105	29	90.7	92	99.8	99.2	98.4	activity at 10 µM (SN12C): 91.7%; activity at 10 µM (K-562): 74.5%; activity at 10 µM (OVCAR-4): 87.2%; activity at 10 µM (SK-MEL-5): 76.1%; activity at 10 µM (NCI-H522): 78.2%; activity at 10 µM (RXF 393): 99.7%; activity at 10 µM (KM12): 90%; activity at 10 µM (LOX IMVI): 89.5%; activity at 10 µM (EKVX): 75.3%; activity at 10 µM (CCRF-CEM): 84.9%; activity at 10 µM (SK-OV-3): 76.7%; activity at 10 µM (A549/ATCC): 84.1%; activity at 10 µM (BT-549): 80.4%; activity at 10 µM (SR): 62.2%; activity at 10 µM (786-0): 93.7%; activity at 10 µM (NCI-H322M): 97.9%
COc1cc(CNC(=O)CCCC/C=C/C(C)C)ccc1OCc1cn(-c2cccc([N+](=O)[O-])c2)nn1 [14f, (E)-N-(3-Methoxy-4-((1-(3-nitrophenyl)-1H-1,2,3-triazol-4-yl)methoxy)benzyl)-8-methylnon-6-enamide]	65.9	105	93.4	88.4	104	74.1	70.4	106	89.4	72.3	92.2	101	97.4	109	81.8	81.7	88.4	97.4	107	103	activity at 10 µM (SN12C): 89.5%; activity at 10 µM (K-562): 81.5%; activity at 10 µM (OVCAR-4): 94.2%; activity at 10 µM (SK-MEL-5): 93.2%; activity at 10 µM (NCI-H522): 82.6%; activity at 10 µM (RXF 393): 92.7%; activity at 10 µM (KM12): 91.2%; activity at 10 µM (LOX IMVI): 92.9%; activity at 10 µM (EKVX): 95.1%; activity at 10 µM (CCRF-CEM): 90.2%; activity at 10 µM (SK-OV-3): 93.5%; activity at 10 µM (A549/ATCC): 92%; activity at 10 µM (BT-549): 96.3%; activity at 10 µM (SR): 78.4%; activity at 10 µM (786-0): 73.4%; activity at 10 µM (NCI-H322M): 94.1%
COc1cc(CNC(=O)CCCC/C=C/C(C)C)ccc1OCc1cn(-c2ccc(C(F)(F)F)cc2)nn1 [14g, (E)-N-(3-Methoxy-4-((1-(4-(trifluoromethyl)phenyl)-1H-1,2,3-triazol-4-yl)methoxy)benzyl)-8-methylnon-6-enamide]	53.4	20.4	97.5	75.2	90.9	80.7	13.8	107	58.7	70.2	87.8	94.8	64.6	62.2	48.2	85.8	95.1	41.3	96.6	99.7	activity at 10 µM (SN12C): 65.6%; activity at 10 µM (K-562): 76.3%; activity at 10 µM (OVCAR-4): 98.6%; activity at 10 µM (SK-MEL-5): 97.1%; activity at 10 µM (NCI-H522): 75.6%; activity at 10 µM (RXF 393): 90.2%; activity at 10 µM (KM12): 81.2%; activity at 10 µM (LOX IMVI): 60.3%; activity at 10 µM (EKVX): 88.2%; activity at 10 µM (CCRF-CEM): 68.8%; activity at 10 µM (SK-OV-3): 91.3%; activity at 10 µM (A549/ATCC): 49%; activity at 10 µM (BT-549): 80.4%; activity at 10 µM (SR): 70.4%; activity at 10 µM (786-0): 2.94%; activity at 10 µM (NCI-H322M): 96.2%
COc1cc(CNC(=O)CCCC/C=C/C(C)C)ccc1OCc1cn(-c2ccc(F)cc2)nn1 [14h, (E)-N-(4-((1-(4-Fluorophenyl)-1H-1,2,3-triazol-4-yl)methoxy)-3-methoxybenzyl)-8-methylnon-6-enamide]	68.4	103	94	69.1	90.5	89.3	66.2	102	97	68.2	87.2	110	84.1	96.1	70.6	88.4	111	91	97.6	103	activity at 10 µM (SN12C): 82.4%; activity at 10 µM (K-562): 68.7%; activity at 10 µM (OVCAR-4): 82.2%; activity at 10 µM (SK-MEL-5): 83.7%; activity at 10 µM (NCI-H522): 70.2%; activity at 10 µM (RXF 393): 95.3%; activity at 10 µM (KM12): 94.5%; activity at 10 µM (LOX IMVI): 84.2%; activity at 10 µM (EKVX): 72.7%; activity at 10 µM (CCRF-CEM): 79.7%; activity at 10 µM (SK-OV-3): 86.4%; activity at 10 µM (A549/ATCC): 84.3%; activity at 10 µM (BT-549): 91%; activity at 10 µM (SR): 76.7%; activity at 10 µM (786-0): 83.7%; activity at 10 µM (NCI-H322M): 91.8%
